The source of these data is PubChem BioAssay.

A short description of experiment [1]: hit retest on RPL19A-GFP reporter strain – cell-based, S. cerevisiae, flow cytometry, cherry picks, mother/daughter gates, confirmation (AID 2270;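 active = GFP response below 50% of the DMSO control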). Conditions: 3 h, at 10 µM, stronger effect = lower value, 100 = same GFP as DMSO wells. (In flow cytometry, cells or beads pass a laser one at a time.)
The nature of experiment [2]: yeast TOR pathway reporter LAP4-GFP change – cell-based, cherry picks, flow cytometry, mother/daughter gates, confirmation (AID 2271;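 active = GFP response above 150% of the DMSO control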;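 also: ratio of sample to DMSO plate mean so 100% equals DMSO level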). The conditions noted are these: S. cerevisiae LAP4-GFP strain, 3 h, at 10 µM, stronger effect = higher value, 100 means same as DMSO control. Summed up:
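Test system: GFP-fusion yeast strain. Medium: synthetic complete (SC) yeast growth medium. Timing: 3 h treatment at 30 °C with rotation. Measured by: GFP by flow cytometry. Control set: positive rapamycin (400 ng/mL), negative DMSO.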

Experiment [3] is described as follows: TOR pathway reporter MEP2-GFP, retest of hits – S. cerevisiae, flow cytometry GFP, cherry picks, confirmation (AID 2272;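 active = GFP response above 150% of the DMSO control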;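 also: ratio of well signal to plate DMSO mean so 100% equals DMSO level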). Conditions: S. cerevisiae MEP2-GFP strain, 3 h, at 10 µM, stronger effect = higher value.
A short description of experiment [4]: yeast AGP1-GFP fluorescence change, single-dose – cell-based, flow cytometry, S. cerevisiae, cherry picks, confirmation (AID 2273).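 Also: median GFP channel fluorescence over the whole cell population gate.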 Conditions: S. cerevisiae AGP1-GFP strain, 3 h, at 10 µM.
Experiment [5] can be described thus: TOR pathway CIT2 reporter hit retest – S. cerevisiae, GFP fusion, cherry picks, mother/daughter gates, confirmation (AID 2274). The conditions noted are these: S. cerevisiae CIT2-GFP strain, flow cytometry, 3 h, at 10 µM, stronger effect = higher value.
The mark [6] stands for this setting: measured here: daughter cell gate.
Where [7] appears, read: measured here: mother cell gate.
Where [8] appears, read: measured here: daughter cell gate response.
The mark [9] stands for this setting: measured here: mother cell gate response.

Activity calls are given as the source filed them.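 The calls were made as follows, unless noted: active = GFP response above 150% of the DMSO level; inconclusive = fewer than 70 events counted for a yeast strain; inactive = the rest.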

As to `CC(C)C(=O)Nc1ccc(NC(=O)c2cc3ccccc3o2)cc1`, the GFP response vs DMSO in experiment [1] is 99.6% (inactive); in experiment [1] (setting [6]) it was 100%; in experiment [1] (setting [7]), 98.6%; in experiment [3], 99.3% (inactive). Further, the GFP response relative to DMSO in experiment [2] was 102% (inactive); in experiment [2] (setting [8]), 101%; in experiment [2] (setting [9]) it was 102%. Further, the GFP response, % of DMSO in experiment [4] was 99.1% (inactive); in experiment [5], 100% (inactive); in experiment [5] (setting [6]), 97.6%; in experiment [5] (setting [7]), 100%.

In the case of `CCOc1ccc(-c2noc(-c3ccncc3)n2)cc1OCC`, the GFP response vs DMSO in experiment [1] is 96.4% (inactive); in experiment [1] (setting [6]), 93.7%; in experiment [1] (setting [7]), 95.7%; in experiment [3], 116% (inactive). Further, the GFP response relative to DMSO in experiment [2] is 106% (inactive); in experiment [2] (setting [8]), 106%; in experiment [2] (setting [9]), 106%. Also, the GFP response, % of DMSO in experiment [4] was 98.8% (inactive); in experiment [5], 102% (inactive); in experiment [5] (setting [6]), 103%; in experiment [5] (setting [7]) it was 99.3%.

As for `CCN1CCN(C(=O)C2CCN(c3nnc(C)c4c(C)n(-c5ccc(C)cc5)nc34)CC2)CC1`, the GFP response vs DMSO in experiment [1] was 97.2% (inactive); in experiment [1] (setting [6]), 96.5%; in experiment [1] (setting [7]), 97.8%; in experiment [3], 104% (inactive). Besides, the GFP response relative to DMSO in experiment [2] was 102% (inactive); in experiment [2] (setting [8]), 101%; in experiment [2] (setting [9]), 101%. For the same compound, the GFP response, % of DMSO in experiment [4] was 106% (inactive); in experiment [5], 99.3% (inactive); in experiment [5] (setting [6]), 102%; in experiment [5] (setting [7]), 98%.

On to `O=C1c2cccc3c([N+](=O)[O-])ccc(c23)C(=O)N1CCc1ccccn1`, for which the GFP response vs DMSO in experiment [1] is 103% (inactive); in experiment [1] (setting [6]), 104%; in experiment [1] (setting [7]), 99.2%; in experiment [3] it was 286% (active). Besides, the GFP response relative to DMSO was 164% (active) in experiment [2], 157% in experiment [2] (setting [8]) and 156% in experiment [2] (setting [9]). Also, the GFP response, % of DMSO is 120% (inactive) in experiment [4], 158% (active) in experiment [5], 156% in experiment [5] (setting [6]) and 144% in experiment [5] (setting [7]).

With `O=C(Nc1ccc(S(=O)(=O)N2CCOCC2)cc1)c1ccc([N+](=O)[O-])cc1Cl`, the GFP response vs DMSO was 99.6% (inactive) in experiment [1], 101% in experiment [1] (setting [6]), 99.7% in experiment [1] (setting [7]) and 102% (inactive) in experiment [3]. Besides, the results for the GFP response relative to DMSO in experiment [2], in experiment [2] (setting [8]) and in experiment [2] (setting [9]) were 94.1% (inactive), 94.4% and 94%, respectively. For the same compound, the GFP response, % of DMSO in experiment [4] is 91.7% (inactive); in experiment [5], 101% (inactive); in experiment [5] (setting [6]), 103%; in experiment [5] (setting [7]), 99.7%.

For `O=[N+]([O-])c1cc(Cl)ccc1Sc1ccccn1`, the GFP response vs DMSO was 104% (inactive) in experiment [1], 102% in experiment [1] (setting [6]), 103% in experiment [1] (setting [7]) and 112% (inactive) in experiment [3]. For the same compound, the figures for the GFP response relative to DMSO in experiment [2], in experiment [2] (setting [8]) and in experiment [2] (setting [9]) were 98.2% (inactive), 95.9% and 98.4%, respectively. Moreover, the GFP response, % of DMSO in experiment [4] was 99% (inactive); in experiment [5] it was 95.9% (inactive); in experiment [5] (setting [6]), 95.6%; in experiment [5] (setting [7]), 93.2%.

As to `CCOc1ccccc1N1CCN(C(=O)c2ccccc2)CC1`, the GFP response vs DMSO in experiment [1] is 97.6% (inactive); in experiment [1] (setting [6]), 98.5%; in experiment [1] (setting [7]), 98.8%; in experiment [3], 102% (inactive). Besides, the GFP response relative to DMSO in experiment [2] was 101% (inactive); in experiment [2] (setting [8]) it was 101%; in experiment [2] (setting [9]), 103%. Further, the GFP response, % of DMSO in experiment [4] was 101% (inactive); in experiment [5] it was 101% (inactive); in experiment [5] (setting [6]), 100%; in experiment [5] (setting [7]), 99.1%.

As to `CC(=O)c1sc(NC(=O)c2ccco2)nc1-c1ccccc1`, the GFP response vs DMSO in experiment [1] is 98.4% (inactive); in experiment [1] (setting [6]), 101%; in experiment [1] (setting [7]), 96.5%; in experiment [3], 103% (inactive). For the same compound, the GFP response relative to DMSO in experiment [2] is 107% (inactive); in experiment [2] (setting [8]), 101%; in experiment [2] (setting [9]), 108%. The GFP response, % of DMSO in experiment [4] is 94.9% (inactive); in experiment [5] it was 110% (inactive); in experiment [5] (setting [6]), 112%; in experiment [5] (setting [7]), 108%.

Consider `COc1cc(NC(=O)c2ccc(C)cc2C)ccc1NC(=O)c1cc2ccccc2o1`, for which the GFP response vs DMSO in experiment [1] is 97.1% (inactive); in experiment [1] (setting [6]) it was 95.9%; in experiment [1] (setting [7]), 94.4%; in experiment [3], 106% (inactive). Also, the GFP response relative to DMSO is 97.7% (inactive) in experiment [2], 97.5% in experiment [2] (setting [8]) and 95.4% in experiment [2] (setting [9]). The GFP response, % of DMSO was 105% (inactive) in experiment [4], 97.2% (inactive) in experiment [5], 101% in experiment [5] (setting [6]) and 97.1% in experiment [5] (setting [7]).

`O=C(CN1CCN(Cc2ccccc2Cl)C1=O)NC1CCCCCCC1`: the GFP response vs DMSO in experiment [1] is 98.2% (inactive); in experiment [1] (setting [6]) it was 98.6%; in experiment [1] (setting [7]) it was 99.7%; in experiment [3], 100% (inactive). Besides, the figures for the GFP response relative to DMSO in experiment [2], in experiment [2] (setting [8]) and in experiment [2] (setting [9]) were 96.7% (inactive), 97.6% and 95.1%, respectively. Moreover, the GFP response, % of DMSO was 99.7% (inactive) in experiment [4], 107% (inactive) in experiment [5], 106% in experiment [5] (setting [6]) and 104% in experiment [5] (setting [7]).

As for `Cc1ccc(-c2csc(NC(=O)c3cccc([N+](=O)[O-])c3)n2)cc1`, the GFP response vs DMSO in experiment [1] was 101% (inactive); in experiment [1] (setting [6]) it was 98.1%; in experiment [1] (setting [7]), 97.5%; in experiment [3] it was 107% (inactive). The GFP response relative to DMSO was 97% (inactive) in experiment [2], 95.9% in experiment [2] (setting [8]) and 97.3% in experiment [2] (setting [9]). The GFP response, % of DMSO in experiment [4] was 99.6% (inactive); in experiment [5], 98.8% (inactive); in experiment [5] (setting [6]) it was 97.4%; in experiment [5] (setting [7]), 93.2%.

Regarding `Cc1ccc(NC(=S)c2nc3ccccc3[nH]2)cc1`, the GFP response vs DMSO in experiment [1] was 101% (inactive); in experiment [1] (setting [6]), 99.6%; in experiment [1] (setting [7]) it was 99.3%; in experiment [3] it was 109% (inactive). For the same compound, the GFP response relative to DMSO in experiment [2] is 125% (inactive); in experiment [2] (setting [8]), 120%; in experiment [2] (setting [9]), 128%. Moreover, the GFP response, % of DMSO in experiment [4] is 88.3% (inactive); in experiment [5], 102% (inactive); in experiment [5] (setting [6]) it was 103%; in experiment [5] (setting [7]), 99.3%.

As to `CCN(CC)N=Nc1[nH]nc2nc(C)cc(C)c12`, the GFP response vs DMSO is 127% (inactive) in experiment [1], 103% in experiment [1] (setting [6]), 118% in experiment [1] (setting [7]) and 137% (inactive) in experiment [3]. Moreover, the figures for the GFP response relative to DMSO in experiment [2], in experiment [2] (setting [8]) and in experiment [2] (setting [9]) were 120% (inactive), 102% and 116%, respectively. Moreover, the GFP response, % of DMSO in experiment [4] was 120% (inactive); in experiment [5] it was 133% (inactive); in experiment [5] (setting [6]), 123%; in experiment [5] (setting [7]) it was 134%.
